Test results as given in the array DNA melting data of Ke et al. (doi:10.1101/2024.01.08.574731).

Assays:
[1] = folding enthalpy; higher = less favourable; fluorescence melt of hairpins on a sequencing array, two-state fit; details: sodium 0.088 M
Procedure, shortened: (§1)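 Hairpins were imaged by Cy3 fluorescence on a sequenced MiSeq flow cell with annealed Cy3 and quencher oligos, in 50 mM Na-HEPES pH 8.0, 25 mM NaCl, in 2.5 °C steps up to 60 °C. Bootstrapped two-state fits of normalised signals gave melting temperature and folding enthalpy. Four replicates were combined by inverse variance, and fitted temperatures were raised by 9.35 °C to match UV melts.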

[2] = melting temperature; fluorescence melt of hairpins on a sequencing array, two-state fit, raised by 9.35 °C to match UV melts; details: sodium 0.088 M
Procedure, shortened: as §1

| Sequence | folding enthalpy [1] [kcal/mol] | Tm [2] [°C] |
| --- | --- | --- |
| GGTGACGAAAGTCAAACC ((((((....)))..))) | -17.4 | 46.3 |
| GGTGACGAAAGTCCACC ((((((....))).))) | -25.9 | 50.8 |
| GGTGACGAAAGTCCCACC ((((((....)))..))) | -12.9 | 43.4 |
| GGTGACGAAAGTCGCACC ((((((....)))..))) | -13.9 | 45.6 |
| GGTGACGGAAACATCACC (((((.(....).))))) | -33.1 | 43.7 |
| GGTGACGGAAACGTCGTC (..((((....))))..) | -13.9 | 42 |
| GGTGATCGAAAGATGACC (((.(((....))).))) | -33.4 | 47.9 |
| GGTGCAACGAAAGTTACC (((..(((....)))))) | -13.1 | 27.7 |
| GGTGCACCGAAAGGTACC (((..(((....)))))) | -11.6 | 37.6 |
| GGTGCACGAAAGTGACC (((.(((....)))))) | -17.4 | 49 |
| GGTGCACGAAAGTGTACC (((.(((....))).))) | -38 | 64.5 |
| GGTGCAGAAATGCACC ((((((....)))))) | -25.9 | 68 |
| GGTGCAGGAAACTGCGCC ((.((((....)))).)) | -34.3 | 65.3 |
| GGTGCAGGAAACTGTGCC ((..(((....)))..)) | -26.1 | 48.5 |
| GGTGCCCGAAAGGGTACC (((.(((....))).))) | -33.4 | 68.2 |
| GGTGCCGAAAGGCAACC ((((((....))).))) | -19.6 | 66.1 |
| GGTGCCGAAAGGCCAACC ((((((....)))..))) | -12.7 | 44.1 |

| Sequence | folding enthalpy [1] [kcal/mol] | Tm [2] [°C] |
| --- | --- | --- |
| GGTGCCGAAAGGCGAACC ((((((....)))..))) | -15 | 46.9 |
| GGTGCCGAAAGGCGCACC ((((((....)))..))) | -11 | 53.2 |
| GGTGCCGAAAGGCGGACC ((((((....)))..))) | -13.9 | 45.7 |
| GGTGCCGAAAGGCTAACC ((((((....)))..))) | -15.3 | 50.7 |
| GGTGCCGAAAGGCTACC ((((((....))).))) | -17.2 | 57.8 |
| GGTGCCGCGAAAGCGACC (((..(((....)))))) | -9.79 | 45.6 |
| GGTGCCGGAAACAGCACC (((((.(....).))))) | -46.2 | 53.5 |
| GGTGCCGGAAACGGCATC (.(((((....))))).) | -15.1 | 62.4 |
| GGTGCGCCGAAAGGCACC (((..(((....)))))) | -13.2 | 51.6 |
| GGTGCGGGAAACCGCGCC ((.((((....)))).)) | -31.3 | 68.7 |
| GGTGCGTCGAAAGACACC (((..(((....)))))) | -13 | 37.1 |
| GGTGCTACGAAAGTAACC (((..(((....)))))) | -13.5 | 29.1 |
| GGTGCTCGAAAGAGGACC (((.(((....))).))) | -47.6 | 59.7 |
| GGTGCTGGAAACAGCGCC ((.((((....)))).)) | -34.3 | 64.9 |
| GGTGGACCGAAAGGTACC (((..(((....)))))) | -13.4 | 45 |
| GGTGGACGAAAGTCTACC (((.(((....))).))) | -41.5 | 59 |
| GGTGGAGGAAACCCCACC (((((.(....).))))) | -43.6 | 51.1 |
